Data from ChEMBL document CHEMBL3259662 (ACS Med Chem Lett, 2014).
Values after ≈ are worked out from the molar mass of the structure shown. Active and inactive are the calls of the source. No cut-off for these calls is given here. Peptide text beside a SMILES is read from it. * marks the point of attachment. Boc = CC(C)(C)OC(=O)*; NHBn = c1ccc(CN*)cc1

Legend:
[1] = system: Vero; experiment: Cytotoxicity against African green monkey Vero cells assessed as cell viability after 48 hrs by neutral red uptake assay; assay type: cell-based; conditions: chlorocebus sabaeus
In short: (§1)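 Neutral red uptake assay in human cancer lines SK-MEL, KB, BT-549 and SK-OV-3 and in noncancerous mammalian kidney cells VERO and LLC-PK1. The highest tested concentration was 10 μg/mL.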

[2] = system: Cryptococcus neoformans; experiment: Antifungal activity against Cryptococcus neoformans ATCC 90113 after 70 to 74 hrs by CLSI method; assay type: functional, organism-based; conditions: for IC50 / MIC: Cryptococcus neoformans, ATCC 90113
In short: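 Growth inhibition of C. neoformans per the CLSI protocol. […] MIC is the lowest test concentration with no detectable growth. MFC is the lowest concentration killing 100% of the organism.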

[3] = system: SK-MEL; experiment: Cytotoxicity against human SK-MEL cells assessed as cell viability after 48 hrs by neutral red uptake assay; assay type: cell-based; in short: as §1
[4] = system: LLC-PK1; experiment: Cytotoxicity against pig LLC-PK1 cells assessed as cell viability after 48 hrs by neutral red uptake assay; assay type: cell-based, Sus scrofa; conditions: llc-pk1, 48 h; in short: as §1
[5] = system: Pichia kudriavzevii; experiment: Antifungal activity against Candida krusei by CLSI method; assay type: functional, organism-based
[6] = system: BT-549; experiment: Cytotoxicity against human BT549 cells assessed as cell viability after 48 hrs by neutral red uptake assay; assay type: cell-based; conditions: bt-549, 48 h; in short: as §1
[7] = Retention time of the compound by reverse phase HPLC analysis; assay type: physicochemical
In short: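 Reverse-phase HPLC on a C-18 column (25 cm × 4.6 mm, 5 μM) at 1 mL/min over 40 min. The gradient ran 85−5% with A = 0.1% TFA in H2O and B = 0.1% TFA in CH3CN. Detection was at 220 nm.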

[8] = system: KB; experiment: Cytotoxicity against human KB cells assessed as cell viability after 48 hrs by neutral red uptake assay; assay type: cell-based; in short: as §1
[9] = system: Candida albicans; experiment: Antifungal activity against Candida albicans by CLSI method; assay type: functional, organism-based
[10] = system: Aspergillus fumigatus; experiment: Antifungal activity against Aspergillus fumigatus by CLSI method; assay type: functional, organism-based
[11] = system: Cryptococcus neoformans; experiment: Antifungal activity against Cryptococcus neoformans ATCC 90113 at 20 ug/ml after 70 to 74 hrs by CLSI method; assay type: functional, organism-based
In short: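 C. neoformans screened per the CLSI protocol at the highest tested concentration of 20 μg/mL. Compounds showing no activity at this level were scored not active.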

[12] = system: SK-OV-3; experiment: Cytotoxicity against human SKOV3 cells assessed as cell viability after 48 hrs by neutral red uptake assay; assay type: cell-based; conditions: sk-ov-3, 48 h; in short: as §1
[13] = system: Nakaseomyces glabratus; experiment: Antifungal activity against Candida glabrata by CLSI method; assay type: functional, organism-based
[14] = system: Escherichia coli; experiment: Antibacterial activity against Escherichia coli ATCC 35218 after 16 to 20 hrs by CLSI method; assay type: functional, organism-based
[15] = Selectivity index, ratio of cytotoxicity for pig LLC-PK1 cells to IC50 for Cryptococcus neoformans ATCC 90113; assay type: toxicity, cell-based; conditions: read-out: Selectivity Index
[16] = Selectivity index, ratio of cytotoxicity for human BT549 cells to IC50 for Cryptococcus neoformans ATCC 90113; assay type: toxicity, cell-based, BT-549; conditions: read-out: Selectivity Index
[17] = Selectivity index, ratio of cytotoxicity for human SK-MEL cells to IC50 for Cryptococcus neoformans ATCC 90113; assay type: toxicity, cell-based; conditions: read-out: Selectivity Index
[18] = Selectivity index, ratio of cytotoxicity for human SKOV3 cells to IC50 for Cryptococcus neoformans ATCC 90113; assay type: toxicity, cell-based, SK-OV-3; conditions: read-out: Selectivity Index
[19] = Selectivity index, ratio of cytotoxicity for African green monkey Vero cells to IC50 for Cryptococcus neoformans ATCC 90113; assay type: toxicity, cell-based; conditions: read-out: Selectivity Index
[20] = Selectivity index, ratio of cytotoxicity for human KB cells to IC50 for Cryptococcus neoformans ATCC 90113; assay type: toxicity, cell-based; conditions: read-out: Selectivity Index

| SMILES | Activity [1] [µg/mL] | IC50 [2] [µg/mL] | Activity [3] [µg/mL] | Activity [4] [µg/mL] | Activity [5] | Activity [6] [µg/mL] | Retention_time [7] [min] | Activity [8] [µg/mL] | Activity [9] | Activity [10] | Activity [11] | Activity [12] [µg/mL] | Activity [13] | Activity [14] | MFC100 [2] [µg/mL] | MIC [2] [µg/mL] | selectivity ratio [15] | selectivity ratio [16] | selectivity ratio [17] | selectivity ratio [18] | also measured |
| --- | --- | --- | --- | --- | --- | --- | --- | --- | --- | --- | --- | --- | --- | --- | --- | --- | --- | --- | --- | --- | --- |
| COC(=O)[C@H](CCCNC(=N)N)NC(=O)[C@H](Cc1c[nH]c(-c2ccccc2)n1)NC(=O)[C@H](CCCNC(=N)N)NC(=O)OC(C)(C)C | > 10 | 10.4 (≈ 15.8 µM) | > 10 | > 10 | inactive | > 10 | 11.89 | > 10 | inactive | inactive | inactive | > 10 | inactive | inactive |  |  |  |  |  |  |  |
| COC(=O)[C@H](CCCNC(=N)N)NC(=O)[C@H](Cc1c[nH]cn1)NC(=O)[C@@H](N)CCCNC(=N)N (H-Arg-His-Arg-OMe) | > 10 | 19 (≈ 39.5 µM) | > 10 | > 10 | inactive | > 10 |  | > 10 | inactive | inactive | inactive | > 10 | inactive | inactive |  |  |  |  |  |  |  |
| N=C(N)NCCC[C@H](NC(=O)[C@H](Cc1c[nH]cn1)NC(=O)[C@@H](N)CCCNC(=N)N)C(=O)NCc1ccccc1 (H-Arg-His-Arg-NHBn) | > 10 |  | > 10 | > 10 | inactive | > 10 |  | > 10 | inactive | inactive | inactive | > 10 | inactive | inactive |  |  |  |  |  |  |  |
| COC(=O)[C@H](CCCNC(=N)N)NC(=O)[C@H](Cc1c[nH]c(-c2ccc(C)cc2)n1)NC(=O)[C@@H](N)CCCNC(=N)N | > 10 | 19.7 (≈ 34.5 µM) | > 10 | > 10 | inactive | > 10 |  | > 10 | inactive | inactive | inactive | > 10 | inactive | inactive |  |  |  |  |  |  |  |
| COC(=O)[C@H](CCCNC(=N)N)NC(=O)[C@H](Cc1c[nH]cn1)NC(=O)[C@H](CCCNC(=N)N)NC(=O)OC(C)(C)C (Boc-Arg-His-Arg-OMe) | > 10 |  | > 10 | > 10 | inactive | > 10 | 10.75 | > 10 | inactive | inactive | inactive | > 10 | inactive | inactive |  |  |  |  |  |  |  |
| CC(C)(C)OC(=O)N[C@@H](CCCNC(=N)N)C(=O)N[C@@H](Cc1c[nH]cn1)C(=O)N[C@@H](CCCNC(=N)N)C(=O)NCc1ccccc1 (Boc-Arg-His-Arg-NHBn) | > 10 | 5.35 (≈ 8.15 µM) | > 10 | > 10 | inactive | > 10 | 16.41 | > 10 | inactive | inactive |  | > 10 | inactive | inactive | 10 (≈ 15.2 µM) | 10 (≈ 15.2 µM) | > 1.8 | > 1.8 | > 1.8 | > 1.8 | selectivity ratio [19]: > 1.8; selectivity ratio [20]: > 1.8 |
| Cc1ccc(-c2nc(C[C@H](NC(=O)[C@H](CCCNC(=N)N)NC(=O)OC(C)(C)C)C(=O)N[C@@H](CCCNC(=N)N)C(=O)NCc3ccccc3)c[nH]2)cc1 | > 10 | 2.15 (≈ 2.88 µM) | > 10 | > 10 | inactive | > 10 | 19.41 | > 10 | inactive | inactive |  | > 10 | inactive | inactive | 2.5 (≈ 3.35 µM) | 2.5 (≈ 3.35 µM) | > 4.6 | > 4.6 | > 4.6 | > 4.6 | selectivity ratio [19]: > 4.6; selectivity ratio [20]: > 4.6 |
| CC(C)(C)OC(=O)N[C@@H](CCCNC(=N)N)C(=O)N[C@@H](Cc1c[nH]c(-c2ccccc2)n1)C(=O)N[C@@H](CCCNC(=N)N)C(=O)NCc1ccccc1 | > 10 | 0.67 (≈ 0.914 µM) | > 10 | > 10 | inactive | > 10 | 17.63 | > 10 | inactive | inactive |  | > 10 | inactive | inactive | 1.25 (≈ 1.71 µM) | 1.25 (≈ 1.71 µM) | > 14.9 | > 14.9 | > 14.9 | > 14.9 | selectivity ratio [19]: > 14.9; selectivity ratio [20]: > 14.9 |
| COC(=O)[C@H](CCCNC(=N)N)NC(=O)[C@H](Cc1c[nH]c(-c2ccccc2)n1)NC(=O)[C@@H](N)CCCNC(=N)N | > 10 |  | > 10 | > 10 | inactive | > 10 |  | > 10 | inactive | inactive | inactive | > 10 | inactive | inactive |  |  |  |  |  |  |  |
| COC(=O)[C@H](CCCNC(=N)N)NC(=O)[C@H](Cc1c[nH]c(-c2ccc(-c3ccccc3)cc2)n1)NC(=O)[C@H](CCCNC(=N)N)NC(=O)OC(C)(C)C | > 10 | 0.8 (≈ 1.09 µM) | > 10 | > 10 | inactive | > 10 | 18.64 | > 10 | inactive | inactive |  | > 10 | inactive | inactive | 1.25 (≈ 1.7 µM) | 1.25 (≈ 1.7 µM) | > 12.5 | > 12.5 | > 12.5 | > 12.5 | selectivity ratio [19]: > 12.5; selectivity ratio [20]: > 12.5 |
